Test results reported in ChEMBL document CHEMBL3997782, “Methoxylated 2'-hydroxychalcones as antiparasitic hit compounds” (Eur J Med Chem, 2017).
Converted amounts (≈) assume the structure as drawn.

Legend:
[1] = test system: Trypanosoma brucei brucei; experiment: Anti-parasitic activity against bloodstream form of Trypanosoma brucei brucei Lister 427 after 72 hrs by resazurin-based assay; assay type: functional; settings: Lister 427, 72 h
Outline: (§1)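 Bloodstream-form T. brucei, modified resazurin-based viability assay. EC50 is the arithmetic mean of at least two independent determinations, each run in triplicate.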

[2] = test system: Trypanosoma brucei brucei; experiment: Anti-parasitic activity against bloodstream form of Trypanosoma brucei brucei Lister 427 at 10 uM after 72 hrs by resazurin-based assay relative to control; assay type: functional; settings: Lister 427, 72 h; outline: as §1
[3] = Cytotoxicity against human THP1 cells by MTT assay; assay type: cell-based; settings: THP-1 cells
Outline: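 THP-1 cells differentiated to macrophages with PMA, viability read by colorimetric MTT. CC50 and NOAEL are the arithmetic mean of at least two independent determinations, each run in triplicate.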

Trypanosoma cruzi = experiment: Anti-parasitic activity against Trypanosoma cruzi Y promastigotes infected in HG39 cells at 10 uM by qPCR analysis relative to control; assay type: functional, cell-based; settings: in the assay text read “trypomastigotes” for “promastigotes”
Outline: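 Confluent HG39 cells (3 x 10^6 per well) infected at a 1:1 ratio with blood-derived T. cruzi Y strain trypomastigotes. Growth inhibition was read as parasite gDNA by TaqMan probe-based quantitative real-time PCR.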

[4] = Cytotoxicity against human A549 cells assessed as cell growth at 10 uM by Cell titer-Glo assay relative to control; assay type: cell-based; settings: read-out: Activity
Outline: (§2)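 A549 and WI-38 cells grown in DMEM with 10% v/v FCS, streptomycin 100 µg/ml and penicillin G 100 U/ml. Cell number read as cellular ATP by CellTiter-Glo luminescence. Growth 60–100% scored non-cytotoxic, 0–60% cytostatic, below 0 cytotoxic.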

[5] = Cytotoxicity against human A549 cells assessed as cell growth by Cell titer-Glo assay; assay type: cell-based; outline: as §2
[6] = Cytotoxicity against human […] cells assessed as cell growth at 10 uM by Cell titer-Glo assay relative to control; assay type: cell-based; settings: WI-38 cells, read-out: Activity; outline: as §2
[7] = Cytotoxicity against human […] cells assessed as cell growth by Cell titer-Glo assay; assay type: cell-based; settings: WI-38 cells; outline: as §2
786-0 = experiment: Mitochondrial toxicity in human 786-O cells at 10 uM by mitotracker red chloromethyl-Xrosamine staining based-uptake method relative to control; assay type: cell-based; settings: 786-0, 10 µM
Outline: (§3)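 786-O renal carcinoma cells kept in RPMI-1640 with 2 mM glutamine, 10% v/v FCS, streptomycin 100 µg/ml and penicillin G 100 U/ml. Mitochondrial toxicity monitored by MitoTracker Red CMXRos uptake with high-content imaging.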

[8] = Mitochondrial toxicity in human 786-O cells by mitotracker red chloromethyl-Xrosamine staining based-uptake method; assay type: cell-based, 786-0; outline: as §3
CYP2C9 = CYP2C9 (Homo sapiens, UniProt P11712); experiment: Inhibition of human CYP2C9 expressed in baculovirus-infected insect cells at 10 uM using Luciferin-H as substrate in presence of NADPH by P450-Glo luminescence assay relative to control; settings: probe Luciferin-H
Sequence of CYP2C9 (P11712 whole entry): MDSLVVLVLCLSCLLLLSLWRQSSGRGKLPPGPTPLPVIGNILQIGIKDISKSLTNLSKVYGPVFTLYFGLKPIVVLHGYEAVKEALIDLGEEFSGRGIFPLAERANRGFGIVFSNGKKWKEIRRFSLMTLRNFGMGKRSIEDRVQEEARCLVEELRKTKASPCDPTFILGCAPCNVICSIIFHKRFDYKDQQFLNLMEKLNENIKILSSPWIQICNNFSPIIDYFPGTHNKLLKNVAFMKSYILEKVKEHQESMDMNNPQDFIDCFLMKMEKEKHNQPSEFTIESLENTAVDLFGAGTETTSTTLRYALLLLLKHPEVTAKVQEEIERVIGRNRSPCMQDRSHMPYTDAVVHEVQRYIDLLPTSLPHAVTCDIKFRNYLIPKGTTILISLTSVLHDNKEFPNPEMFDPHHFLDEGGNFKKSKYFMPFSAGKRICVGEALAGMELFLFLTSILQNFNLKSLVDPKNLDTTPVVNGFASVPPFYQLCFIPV

Cytochrome P450 2D6 = Cytochrome P450 2D6 (Homo sapiens, UniProt P10635); experiment: Inhibition of human CYP2D6 expressed in baculovirus-infected insect cells using Luciferin-ME EGE as substrate in presence of NADPH by P450-Glo luminescence assay; assay type: ADME
Sequence of Cytochrome P450 2D6 (P10635 whole entry): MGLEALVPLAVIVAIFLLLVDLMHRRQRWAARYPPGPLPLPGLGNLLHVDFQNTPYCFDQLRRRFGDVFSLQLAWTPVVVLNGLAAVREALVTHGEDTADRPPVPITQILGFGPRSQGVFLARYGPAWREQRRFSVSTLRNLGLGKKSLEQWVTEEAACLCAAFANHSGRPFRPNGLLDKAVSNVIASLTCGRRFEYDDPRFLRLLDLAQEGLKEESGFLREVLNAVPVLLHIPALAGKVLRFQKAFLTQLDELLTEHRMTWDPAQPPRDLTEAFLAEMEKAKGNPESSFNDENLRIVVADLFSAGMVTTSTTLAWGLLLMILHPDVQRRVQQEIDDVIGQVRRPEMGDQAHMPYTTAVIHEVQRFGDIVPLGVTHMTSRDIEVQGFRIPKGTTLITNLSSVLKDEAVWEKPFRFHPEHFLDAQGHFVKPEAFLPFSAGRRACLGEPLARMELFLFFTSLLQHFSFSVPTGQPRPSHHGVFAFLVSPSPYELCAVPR
Outline: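 CYP enzymes as microsomal preparations from baculovirus-infected insect cells, run on the P450-Glo luminogenic substrate platform. A fall in light output indicates inhibition.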

[9] = Solubility of the compound in water measured after 18 hrs by UV-vis spectroscopic method; assay type: physicochemical
Outline: (§4)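 Saturated suspensions prepared at 100 µM in water, 100 µM in PBS, 200 µM in PBS + 10% DMSO and 10 mM in PBS + 50% DMSO. Held 18 h at 25°C, passed through a 0.2 µm filter, then quantified by UV-Vis absorbance at 312 nm using the calculated extinction coefficient.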

[10] = Solubility of the compound in phosphate buffered saline measured after 18 hrs by UV-vis spectroscopic method; assay type: physicochemical; outline: as §4
[11] = Solubility of the compound in phosphate buffered saline with 10% DMSO measured after 18 hrs by UV-vis spectroscopic method; assay type: physicochemical; outline: as §4
[12] = Solubility of the compound in phosphate buffered saline with 50% DMSO measured after 18 hrs by UV-vis spectroscopic method; assay type: physicochemical; outline: as §4
[13] = Half-life in BALB/c mouse at 1 mg/kg, iv by LC-MS method; assay type: ADME, organism-based; settings: in vivo
Outline: (§5)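 BALB/c mice dosed either free (8% DMSO; 1 mg/kg IV or 20 mg/kg oral), or 20 mg/kg oral in 50% w/v hydroxypropyl-β-cyclodextrin, or 20 mg/kg oral in 25% cyclodextrins plus 50% PEG 400. Serial submandibular blood samples stored at -20°C. Plasma measured by isocratic LC-MS (acetonitrile:water 80:20, 0.2 ml/min), quantifier transition m/z 315.0>161.0.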

[14] = Half-life in BALB/c mouse at 20 mg/kg, po by LC-MS method; assay type: ADME, organism-based; settings: in vivo; outline: as §5
[15] = Half-life in BALB/c mouse at 20 mg/kg, po as cyclodextrin formulation by LC-MS method; assay type: ADME, organism-based; settings: in vivo; outline: as §5
[16] = Drug uptake in BALB/c mouse plasma at 1 mg/kg, iv measured after 15 mins by LC-MS method; assay type: ADME, organism-based; outline: as §5
[17] = Drug uptake in BALB/c mouse plasma at 1 mg/kg, iv measured after 30 mins by LC-MS method; assay type: ADME, organism-based; outline: as §5
[18] = Drug uptake in BALB/c mouse plasma at 1 mg/kg, iv measured after 180 mins by LC-MS method; assay type: ADME, organism-based; outline: as §5
[19] = Drug uptake in BALB/c mouse plasma at 20 mg/kg, po as cyclodextrin/PEG400 formulation measured after 0.25 hrs by LC-MS method; assay type: ADME, organism-based; outline: as §5
[20] = Drug uptake in BALB/c mouse plasma at 20 mg/kg, po as cyclodextrin/PEG400 formulation measured after 0.75 hrs by LC-MS method; assay type: ADME, organism-based; outline: as §5
[21] = Drug uptake in BALB/c mouse plasma at 20 mg/kg, po as cyclodextrin/PEG400 formulation measured after 1 hr by LC-MS method; assay type: ADME, organism-based; outline: as §5
[22] = Drug uptake in BALB/c mouse plasma at 20 mg/kg, po measured after 0.25 hrs by LC-MS method; assay type: ADME, organism-based; outline: as §5
[23] = Drug uptake in BALB/c mouse plasma at 20 mg/kg, po measured after 0.5 hrs by LC-MS method; assay type: ADME, organism-based; outline: as §5
[24] = Drug uptake in BALB/c mouse plasma at 20 mg/kg, po as 50% cyclodextrin formulation measured after 0.25 hrs by LC-MS method; assay type: ADME, organism-based; outline: as §5
[25] = Drug uptake in BALB/c mouse plasma at 20 mg/kg, po as 50%% cyclodextrin formulation measured after 0.75 hrs by LC-MS method; assay type: ADME, organism-based; outline: as §5
[26] = Drug uptake in BALB/c mouse plasma at 20 mg/kg, po as 50% cyclodextrin formulation measured after 3 hrs by LC-MS method; assay type: ADME, organism-based; outline: as §5
[27] = Drug uptake in BALB/c mouse plasma at 20 mg/kg, po as 50% cyclodextrin formulation measured after 24 hrs by LC-MS method; assay type: ADME, organism-based; outline: as §5
[28] = Lipophilicity, log P of the compound; assay type: physicochemical; settings: octanol/water

EC50 [1]: 4.2 µM
inhibition at 10 µM (CYP2C9): 19%
IC50 (Cytochrome P450 2D6): 6.8 µM
solubility at 18 h [9]: 0.91 µM (≈ 0.286 µg/mL)
solubility at 18 h [10]: 2.37 µM (≈ 0.745 µg/mL)
solubility at 18 h [11]: 11.4 µM (≈ 3.59 µg/mL)
solubility at 18 h [12]: 600 µM (≈ 189 µg/mL)
half-life [13]: 62.5 min
half-life [14]: 12.6 min
half-life [15]: 36.7 min
concentration at 0.25 h [16]: 74 nM
concentration at 0.5 h [17]: 55 nM
concentration at 3 h [18]: 5 nM
concentration at 0.25 h [19]: 48 nM
concentration at 0.75 h [20]: 11 nM
concentration at 1 h [21]: 18 nM
concentration at 0.25 h [22]: 270 nM
concentration at 0.5 h [23]: 49 nM
concentration at 0.25 h [24]: 1100 nM
concentration at 0.75 h [25]: 164 nM
concentration at 3 h [26]: 10 nM
concentration at 24 h [27]: 5 nM
logP [28]: 3.59
SMILES: COc1cccc(/C=C/C(=O)c2cc(OC)c(OC)cc2O)c1
inhibition at 10 µM [2]: 100%
CC50 [3]: 51 µM
inhibition at 10 µM (Trypanosoma cruzi): 46%
viability at 10 µM [4]: 95.5%
GI50 [5]: 12.4 µM
viability at 10 µM [6]: 96.1%
GI50 [7]: 10.8 µM
Activity (786-0): 3.6%
IC50 [8]: 14.5 µM
